According to the array DNA melting data of Ke et al. (doi:10.1101/2024.01.08.574731):

What was measured:
[1] = folding enthalpy; higher = less favourable; fluorescence melt of hairpins on a sequencing array, two-state fit; settings: sodium 0.088 M
In short: (§1)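 Folding enthalpy and melting temperature come from bootstrapped two-state fits to Cy3 fluorescence of library hairpins carrying annealed Cy3 and quencher oligos on a sequenced MiSeq flow cell. Imaging was done in 50 mM Na-HEPES pH 8.0, 25 mM NaCl, stepping by 2.5 °C up to 60 °C, and signals were normalised to pre-quench Cy3 and to control constructs. Results of four replicates were combined by inverse variance, and fitted temperatures were raised by 9.35 °C to match UV melts.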

[2] = melting temperature; fluorescence melt of hairpins on a sequencing array, two-state fit, raised by 9.35 °C to match UV melts; settings: sodium 0.088 M
In short: as §1

Sequence | folding enthalpy [1] | Tm [2]
GGACGCGGAAACACGCCC ((.((.(....).)).)) | -18.9 kcal/mol | 34.3 °C
GGTTCTTCGAAAGAAACC (((..(((....)))))) | -13.4 kcal/mol | 29.1 °C
GGGTCGCGAAAGCGTCCC (((.(((....))).))) | -29 kcal/mol | 67.1 °C
GGGAGAGAAATCTCCC ((((((....)))))) | -35 kcal/mol | 56.4 °C
GACGTAGGAAACTACGTC (((((((....))))))) | -44 kcal/mol | 63.3 °C
GCGAATGGAAACATCCGC (((.(((....))).))) | -23.1 kcal/mol | 45.4 °C
GCATCAGGAAACTGATAC (.(((((....))))).) | -18.7 kcal/mol | 34.2 °C
GATGGGGGAAACCCTATC (((.(((....))).))) | -23.4 kcal/mol | 45 °C
GCGGAATACCGC ((((....)))) | -21.9 kcal/mol | 54.2 °C
GGTCTGGCGAAAGCCACC (((..(((....)))))) | -7.45 kcal/mol | 27.1 °C
GATCAACGTCTTGATC ((((((....)))))) | -30.9 kcal/mol | 42.6 °C
GCAGCGCGAAAGCGGCGC ((..(((....)))..)) | -21.6 kcal/mol | 67.5 °C
GCTGTAGAAATACAGC ((((((....)))))) | -34.7 kcal/mol | 56.9 °C
GCGACAGGAAACCATCGC ((((..(....)..)))) | -17 kcal/mol | 35.8 °C
GACTACGAAAGTAAGGTC ((((((....)))..))) | -21.4 kcal/mol | 32.7 °C
GGCATCGAAAGATTGCC ((((((....))).))) | -31.1 kcal/mol | 52.7 °C
CGCCACGGAAACGTTGCG (((.(((....))).))) | -33.4 kcal/mol | 51.1 °C
CGGGTACGGAAACGTCCG (((..(((....)))))) | -20 kcal/mol | 40 °C
GTTTGCGAAAGCATCAAC ((((((....)))..))) | -8.63 kcal/mol | 27.2 °C
GCGTCGCGAAAGCATCGC (((..((....))..))) | -17.9 kcal/mol | 53.8 °C
CGTGGTCGGAAACGAACG (((..(((....)))))) | -16.3 kcal/mol | 30.5 °C
CGGCCGGAAACGGATCCG ((((((....)))..))) | -22 kcal/mol | 39.8 °C
GCATTGCGAAAGCTCTGC (((..((....))..))) | -23.5 kcal/mol | 39.2 °C

Sequence | folding enthalpy [1] | Tm [2]
GTCAACGGAAACGTTGAC (((((((....))))))) | -45.2 kcal/mol | 69 °C
GATCCGACGCCGGATC ((((((....)))))) | -36.7 kcal/mol | 56.7 °C
GCTAGGCGAAAGCTGAGC (((..((....))..))) | -18.2 kcal/mol | 53.6 °C
GGCGTCGAAAGACTGGCC ((((((....)))..))) | -34.6 kcal/mol | 53.7 °C
GTCTGCGAAAGCACGAC ((((((....))).))) | -21.5 kcal/mol | 50.2 °C
GACATGGGAAACCATGCC (.(((((....))))).) | -15.1 kcal/mol | 42.8 °C
GATCATCTTAATGATC ((((((....)))))) | -36.5 kcal/mol | 49 °C
GATCAGCTGTCTGATC ((((((....)))))) | -38.9 kcal/mol | 50.3 °C
GATCCCCTAGGGGATC ((((((....)))))) | -44.1 kcal/mol | 66.6 °C
GATCCACTGCTGGATC ((((((....)))))) | -41.4 kcal/mol | 50.4 °C
GGTTCCGGAAACGGGATC (.(.(((....))).).) | -19.4 kcal/mol | 39.9 °C
GCTCTTGGAAACAGGAGC ((((.((....)).)))) | -33.9 kcal/mol | 48.9 °C
GCGGTAGGAAACTGCCGC ((((.((....)).)))) | -29.6 kcal/mol | 61.6 °C
GGGCCAGGAAACTAGCCC ((((.((....)).)))) | -27.3 kcal/mol | 48.6 °C
GGAGTCGGAAACGATTCC (((.(((....))).))) | -30.1 kcal/mol | 50.3 °C
GAGGGCGGAAACACCCTC (((((.(....).))))) | -33.7 kcal/mol | 49.6 °C
GATCAAGTCTTTGATC ((((((....)))))) | -43.8 kcal/mol | 48.9 °C
GGTGGGGGAAACCCCGCC ((.((((....)))).)) | -27.5 kcal/mol | 61.4 °C
GATCTGCTGACAGATC ((((((....)))))) | -39.7 kcal/mol | 50.5 °C
GCCTAACGAAAGTTTGGC (((.(((....))).))) | -50.4 kcal/mol | 54.2 °C
GAGTTGCGAAAGCATCTC (((.(((....))).))) | -28.6 kcal/mol | 50.1 °C
GGAGACGAAAGTCTGTCC ((((((....)))..))) | -11.2 kcal/mol | 34.5 °C
GATCTAAAGTTAGATC ((((((....)))))) | -26.1 kcal/mol | 36.7 °C

Sequence | folding enthalpy [1] | Tm [2]
GTTATGCCGAAAGGCAAC (((..(((....)))))) | -7.54 kcal/mol | 33 °C
GTTGCTGGAAACGGTAAC (((.(.(....).).))) | -16.4 kcal/mol | 33.7 °C
GGCTCCACGAAAGTGGCC (((..(((....)))))) | -11.8 kcal/mol | 37.6 °C
GTGCGCGAAAGCGTGCAC ((((((....)))..))) | -17.3 kcal/mol | 59.3 °C
GATCCCCGAAAGGGTATC (((.(((....))).))) | -21.1 kcal/mol | 42.2 °C
GCCCTTTCGAAAGAAGGC (((..(((....)))))) | -33.3 kcal/mol | 37.6 °C
TAGGTGAAAACCTA (((((....))))) | -15.4 kcal/mol | 41.1 °C
GCTATGCGAAAGCCGAGC (((..((....))..))) | -19 kcal/mol | 39.4 °C
GATCTGCTGCCAGATC ((((((....)))))) | -39.2 kcal/mol | 49.8 °C
GGTATGGCGAAAGCCACC (((..(((....)))))) | -8.56 kcal/mol | 38.9 °C
GATCTTCTCAAAGATC ((((((....)))))) | -33.4 kcal/mol | 45.2 °C
GATCAGGGACCTGATC ((((((....)))))) | -50.5 kcal/mol | 54.3 °C
GTACGACCGAAAGGTTAC (((..(((....)))))) | -8.91 kcal/mol | 19.8 °C
GATCAGTCTTCTGATC ((((((....)))))) | -37.8 kcal/mol | 51.2 °C
GGAGTAACGAAAGTTTCC (((..(((....)))))) | -16.6 kcal/mol | 30.7 °C
CCATAGAAATATGG (((((....))))) | -11.6 kcal/mol | 35.2 °C
GAGTCCGAAAGGAATCTC ((((((....)))..))) | -18.8 kcal/mol | 50.2 °C
TGACAGAAATGTCA (((((....))))) | -20.1 kcal/mol | 42.1 °C
GCGGACGACCGC ((((....)))) | -24.6 kcal/mol | 53.8 °C
GTCTGGGGAAACCCAAAC ((.((((....)))).)) | -14.3 kcal/mol | 31.8 °C
GAGGTTGGAAACGATCTC (((.(.(....).).))) | -17.3 kcal/mol | 29.5 °C
GATCTGGGAAACTGGATC ((((..(....)..)))) | -26.2 kcal/mol | 35.2 °C
GTGGCGGGAAACCGTCGC (.(.(((....))).).) | -24.9 kcal/mol | 50.5 °C

Sequence | folding enthalpy [1] | Tm [2]
GTGGGCGAAAGCCTGCAC ((((((....)))..))) | -12.4 kcal/mol | 45.3 °C
GCCATGGGAAACCATAGC ((.((((....)))).)) | -25.6 kcal/mol | 36.5 °C
GCTGGAACGAAAGTTAGC (((..(((....)))))) | -18.1 kcal/mol | 33.9 °C
GGCTGCGAAAGCATCGCC ((((((....)))..))) | -21.8 kcal/mol | 48.5 °C
GATCGATTATTCGATC ((((((....)))))) | -42.7 kcal/mol | 54.2 °C
GACGTTGGAAACAGTGTC (((..((....))..))) | -14.1 kcal/mol | 31.2 °C
CGTTCGGAAACGATTACG ((((((....)))..))) | -18.1 kcal/mol | 35.7 °C
GATCCAGATTTGGATC ((((((....)))))) | -30 kcal/mol | 50.4 °C
GATCGGAATACCGATC ((((((....)))))) | -33.1 kcal/mol | 56.6 °C
GAACAAGGAAACTCGTTC ((((.((....)).)))) | -16.4 kcal/mol | 27 °C
GCCTGGCGAAAGCTATGC ((.(.((....)).).)) | -12.5 kcal/mol | 37.5 °C
GGGGTTGGAAACAATCCC (((.(((....))).))) | -42.4 kcal/mol | 52.5 °C
GCCTTGAAAAAGGC (((((....))))) | -24.4 kcal/mol | 58.1 °C
GGACACGAAAGTGCTCC ((((((....))).))) | -22.5 kcal/mol | 50.1 °C
GATCGGTTACCGATC ((((((...)))))) | -36.1 kcal/mol | 59.3 °C
GATCAATAAGTTGATC ((((((....)))))) | -33.7 kcal/mol | 44.4 °C
GTCCATCGAAAGATGAC (((.(((....)))))) | -16.9 kcal/mol | 42.5 °C
GGCTGCGAAAGCACGGCC ((((((....)))..))) | -23.4 kcal/mol | 53.5 °C
GGCCGTGGAAACACGACC ((.((((....)))).)) | -36.2 kcal/mol | 55 °C
GCTGCCGAAAGGCCAGC ((((((....))).))) | -24.4 kcal/mol | 61.5 °C
GTACGGGAAACCGTAC ((((((....)))))) | -27.9 kcal/mol | 63.2 °C
GGTCGCCGAAAGGCTACC (((.(((....))).))) | -21.2 kcal/mol | 54.4 °C
GTCGTAGGAAACTGCGAC ((((.((....)).)))) | -55.2 kcal/mol | 53.5 °C
